# Measured values from different studies.
# Compare with care: the assays were run in different laboratories.
# Target: Myosin-IIIa (MYO3A, Homo sapiens, UniProt Q8NEV4)
SMILES,assay,conditions,remaining binding
N[C@@H]1CCN(c2nccc(-c3cnn4ncccc34)n2)C1,binding,1 µM,100%
Cc1c(NC(=O)c2cc(C(N)=O)nc3cc(F)ccc23)c(C(F)(F)F)nn1Cc1ccc(C#N)cc1,"binding, competition with immobilised ligand",1 µM,91%
C[C@@H](c1ccc(-n2cnc3c(N)ncnc32)cc1)N1CCc2nn(C)c(Cc3ccccc3)c2C1=O,"binding, competition with immobilised ligand",0.1 µM,97%
O=C(NCC1CCOCC1)c1n[nH]cc1NC(=O)c1c(F)cccc1F,"binding, competition with immobilised ligand",1 µM,88%
Cc1nccc(COC(=O)N2C[C@@H]3[C@@H](CNC(=O)c4ccc5[nH]nnc5c4)[C@@H]3C2)n1,"binding, competition with immobilised ligand",1 µM,99%
CN(CCCC(F)(F)F)c1nccc(-c2cnn3ncccc23)n1,binding,1 µM,78%
c1cncc(-c2cccc(Nc3nccc(NC4CCCCC4)n3)c2)c1,"binding, competition with immobilised ligand",10 µM,99%
O=C(c1ccc(Nc2ncc(Cl)c(-c3cc4ccccc4s3)n2)cc1)N1CCC(N2CCCC2)CC1,"binding, competition with immobilised ligand",1 µM,91%
CCC(=N\O)/C(C)=C/c1ccc(F)cc1,"cell-free assay, competition with immobilised ligand",1 µM,100%
CN(c1nccc(-c2cnn3ncccc23)n1)C1CC1,binding,1 µM,77%
Nc1ncc2c(n1)-c1c([nH]c3ccc(C#CC4CC4)cc13)CCCC2,"binding, competition with immobilised ligand",1 µM,91%
CN(C)c1ncc(F)c(-c2cnn3ncccc23)n1,binding,1 µM,100%
CNC(=O)[C@@H]1CC[C@@H](n2c(-c3ccc4cnccc4c3)nc3ccc(C(=O)NCc4cccc(C(N)=O)c4)cc32)C1,"binding, competition with immobilised ligand",1 µM,100%
O=C(NCCCN1CCOCC1)c1ccc(Nc2nccc(-c3cc4ccccc4s3)n2)cc1,"binding, competition with immobilised ligand",1 µM,87%
CCCCN(CCCC)C(=O)CN1C[C@@H](c2cc(OC)c3c(c2)OCO3)[C@H](C(=O)O)[C@H]1CC(C)(C)CCC,"cell-free assay, competition with immobilised ligand",1 µM,100%
CN(C)c1nccc(-c2cnn3ncccc23)n1,binding,1 µM,100%
O=C(O)c1cc(-c2ccc(C3CCNCC3)cc2)c2ccc(-c3ccc(C(F)(F)F)cc3)cc2c1,"binding, competition with immobilised ligand",1 µM,100%
O=C(NCCCN1CCOCC1)c1ccc(Nc2ncc(Cl)c(-c3ccc(Cl)s3)n2)cc1,"binding, competition with immobilised ligand",1 µM,95%
CN(C(=O)c1ccccc1)c1cc(N(C)c2ccc3c(c2)CCc2ccc(C(=O)NCCN4CCOCC4)cc2C3=O)ccc1F,"cell-free assay, competition with immobilised ligand",1 µM,91%
COc1cnc(Nc2cccc(S(N)(=O)=O)c2)nc1N1CCN(c2ccccc2)CC1,"binding, competition with immobilised ligand",1 µM,100%
F[C@@H]1CCN(c2nccc(-c3cnn4ncccc34)n2)C1,binding,1 µM,93%
